We go through 18 compounds from ChEMBL document CHEMBL4390684, “The synthesis of 4,6-diaryl-2-pyridones and their bioactivation in CYP1 expressing breast cancer cells” (Bioorg Med Chem Lett, 2019).

A value given as a limit tells only on which side of the number the result lay.

Data set [1] deals with MCF7. Nature of the data set: Antiproliferative activity against ER positive human MCF7 cells expressing low level of CYP assessed as reduction in cell viability measured after 96 hrs by MTT assay. In kind it is functional, cell-based. As to conditions: MCF7, 96 h. The essentials: (§1)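 Antiproliferative IC50 values were determined in MCF-7, MDA-MB-468, TCDD-treated MCF-7 (high CYP1A1 expression) and non-tumour MCF-10A breast cells. Each value is the mean of two independent experiments run in quadruplicate.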

The test system of data set [2] is MCF7. As to the kind of experiment: Activation factor, ratio of antiproliferative IC50 of ER positive human MCF7 cells expressing low level of CYP to antiproliferative IC50 of […]-induced ER positive human MCF7 cells expressing CYP1A1. The class given is functional.
For a further data set, the system named is MCF-10A. As to the kind of experiment: Cytotoxicity against human MCF10A cells assessed as reduction in cell viability after 96 hrs by MTT assay. The class given is cell-based. In a few lines:
as §1

The next data set has as its system MDA-MB-468. As to the kind of experiment: Antiproliferative activity against ER negative human MDA-MB-468 cells expressing CYP1A1 and CYP1B1 assessed as reduction in cell viability measured after 96 hrs by MTT assay. To be noted: MDA-MB-468, 96 h. In kind it is functional, cell-based. In a few lines:
as §1

In data set [3] the test system is MCF7. Nature of the data set: Antiproliferative activity against […]-induced ER positive human MCF7 cells expressing CYP1A1 assessed as reduction in cell viability after 96 hrs by MTT assay. The class given is functional, cell-based. As to conditions: MCF7, 96 h. In a few lines:
as §1

The nature of data set [4]: Selectivity index, ratio of IC50 for human MCF10A cells to IC50 for human MDA-MB-468 cells expressing CYP1A1 and CYP1B1. To be noted: read-out: Ratio IC50. The class given is toxicity.
Another data set concerns the target T1, Cytochrome P450 1A1 (Homo sapiens, UniProt P04798).
T1 sequence (P04798 whole entry): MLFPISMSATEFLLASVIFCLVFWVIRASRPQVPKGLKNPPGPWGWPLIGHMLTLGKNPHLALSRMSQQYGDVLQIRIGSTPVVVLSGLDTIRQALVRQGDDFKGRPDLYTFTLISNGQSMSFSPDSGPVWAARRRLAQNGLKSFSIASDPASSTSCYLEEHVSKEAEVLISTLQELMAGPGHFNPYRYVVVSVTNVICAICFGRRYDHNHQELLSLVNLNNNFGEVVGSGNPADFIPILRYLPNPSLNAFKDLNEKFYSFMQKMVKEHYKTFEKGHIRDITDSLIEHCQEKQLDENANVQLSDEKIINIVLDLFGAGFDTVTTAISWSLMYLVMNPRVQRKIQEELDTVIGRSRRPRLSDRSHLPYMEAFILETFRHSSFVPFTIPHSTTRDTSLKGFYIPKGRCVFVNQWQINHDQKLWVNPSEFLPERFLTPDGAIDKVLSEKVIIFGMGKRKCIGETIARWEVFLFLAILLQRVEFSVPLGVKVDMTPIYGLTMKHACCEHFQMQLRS
Nature of the data set: Drug metabolism in supersomes expressing human CYP1A1 and coexpressing NADPH reductase assessed as CYP1A1-mediated drug metabolism by measuring retention time at 10 uM in the presence of NADPH measured at 5 mins interval for 25 mins by reverse phase HPLC method. The class given is ADME. As to conditions: recombinant enzyme. In a few lines: (§2)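 Substrate was incubated with insect-cell Supersomes expressing human CYP1A1 or CYP1B1 plus NADPH reductase, at 20 pmol/mL CYP. Controls used non-CYP Supersomes, or omitted the compound, NADPH or active enzyme. Duplicate samples were taken every 5 min and quenched with ice-cold acetonitrile. After centrifugation, the supernatant was analysed by reverse-phase HPLC for parent depletion (half-life) and metabolite peaks.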

Another data set concerns the target T2, Cytochrome P450 1B1 (Homo sapiens, UniProt Q16678).
T2 sequence (Q16678 whole entry): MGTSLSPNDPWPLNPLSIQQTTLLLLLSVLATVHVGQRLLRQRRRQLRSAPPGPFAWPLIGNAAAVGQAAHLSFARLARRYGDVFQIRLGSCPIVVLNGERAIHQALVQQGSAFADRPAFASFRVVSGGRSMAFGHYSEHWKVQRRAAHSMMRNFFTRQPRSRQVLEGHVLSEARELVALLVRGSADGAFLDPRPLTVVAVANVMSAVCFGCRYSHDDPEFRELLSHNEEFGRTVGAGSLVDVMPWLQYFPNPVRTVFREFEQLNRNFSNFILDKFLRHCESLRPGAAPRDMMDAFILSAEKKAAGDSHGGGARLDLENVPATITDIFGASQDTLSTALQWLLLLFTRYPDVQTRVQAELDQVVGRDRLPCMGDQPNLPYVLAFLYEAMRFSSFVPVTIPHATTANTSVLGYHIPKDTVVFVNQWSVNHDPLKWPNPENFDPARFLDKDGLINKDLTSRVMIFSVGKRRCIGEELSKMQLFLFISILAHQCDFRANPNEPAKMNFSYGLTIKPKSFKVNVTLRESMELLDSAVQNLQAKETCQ
As to the kind of experiment: Drug metabolism in supersomes expressing human CYP1B1 and coexpressing NADPH reductase assessed as CYP1B1-mediated drug metabolism by measuring retention time at 10 uM in the presence of NADPH measured at 5 mins interval for 25 mins by reverse phase HPLC method. The class given is ADME. To be noted: recombinant enzyme. In a few lines:
as §2

`COc1ccc(-c2cc(-c3ccc(OC)cc3OC)[nH]c(=O)c2)cc1`: the IC50 is 500 nM with MCF7 [1], 1600 nM in the data set on MCF-10A, 80 nM in the data set with MDA-MB-468 and 200 nM in the data set on MCF7 [3]. The “Ratio IC50” value with MCF7 [2] was determined as 2.5. For the same compound, the selectivity ratio in data set [4] was 20.

On to `CCCOc1ccc(-c2cc(-c3ccc(OC)cc3OC)[nH]c(=O)c2)cc1`, for which the IC50 in the data set on MCF7 [1] is 45000 nM; in the data set with MCF-10A it was 50000 nM; with MDA-MB-468, 400 nM; with MCF7 [3], 9000 nM. Moreover, in the data set with MCF7 [2], the “Ratio IC50” value is 5. The selectivity ratio in data set [4] amounted to 125.

On to `COc1ccc(-c2cc(-c3ccc4c(c3)OCO4)cc(=O)[nH]2)cc1OC`, for which the IC50 in the data set with MCF7 [1] is more than 100000 nM; in the data set on MCF-10A, more than 100000 nM; with MDA-MB-468, 410 nM; in the data set with MCF7 [3] it was more than 100000 nM. Also, in data set [4], the selectivity ratio was more than 244.

Consider `COc1ccc(-c2cc(-c3ccc4c(c3)OCCO4)cc(=O)[nH]2)c(OC)c1`, for which the IC50 in the data set with MCF7 [1] was 2500 nM; in the data set with MCF-10A it was 6000 nM; in the data set with MDA-MB-468, 500 nM; with MCF7 [3], 3000 nM. For the same compound, the “Ratio IC50” value in the data set on MCF7 [2] is on record as 0.8. In data set [4], the selectivity ratio amounted to 12.

Regarding `COc1ccc(-c2cc(-c3ccc4c(c3)OCO4)cc(=O)[nH]2)cc1`, the IC50 was more than 100000 nM in the data set with MCF7 [1], more than 100000 nM with MCF-10A, 1000 nM with MDA-MB-468 and more than 100000 nM with MCF7 [3]. Further, the selectivity ratio in data set [4] was more than 100.

As for `O=c1cc(-c2ccc3c(c2)OCO3)cc(-c2ccc(Cl)cc2Cl)[nH]1`, the IC50 is 85000 nM in the data set on MCF7 [1], more than 100000 nM in the data set with MCF-10A, 60000 nM in the data set on MDA-MB-468 and 70000 nM in the data set with MCF7 [3]. The “Ratio IC50” value with MCF7 [2] came out at 1.2. The selectivity ratio in data set [4] is more than 1.7.

As to `COc1cc(OC)cc(-c2cc(-c3ccc4c(c3)OCO4)cc(=O)[nH]2)c1`, the IC50 with MCF7 [1] was 400 nM; in the data set with MCF-10A, 700 nM; in the data set with MDA-MB-468 it was 350 nM; in the data set with MCF7 [3], 200 nM. Besides, the “Ratio IC50” value in the data set on MCF7 [2] was determined as 2. For the same compound, the selectivity ratio in data set [4] was 2.

Turning to `COc1ccc(-c2cc(-c3ccc4c(c3)OCO4)cc(=O)[nH]2)c(OC)c1OC`, the IC50 with MCF7 [1] is 12000 nM; in the data set with MCF-10A it was more than 100000 nM; in the data set with MDA-MB-468, 8000 nM; in the data set on MCF7 [3], 10000 nM. For the same compound, in the data set with MCF7 [2], the “Ratio IC50” value is 1.2. Further, the selectivity ratio in data set [4] is more than 12.5.

With `COc1ccc(-c2cc(-c3ccc(OC)cc3OC)[nH]c(=O)c2)c(OC)c1`, the IC50 came to 9000 nM in the data set with MCF7 [1], 5000 nM with MCF-10A, 5000 nM in the data set on MDA-MB-468 and 4500 nM in the data set on MCF7 [3]. For the same compound, in the data set on MCF7 [2], the “Ratio IC50” value is recorded as 2. The selectivity ratio in data set [4] turned out to be 1.

Regarding `COc1ccc(-c2cc(-c3ccc4c(c3)OCO4)[nH]c(=O)c2)c(OC)c1`, the IC50 in the data set with MCF7 [1] came to 18000 nM; in the data set with MCF-10A it was 80000 nM; in the data set with MDA-MB-468, 6000 nM; with MCF7 [3] it was 1000 nM. Further, the “Ratio IC50” value in the data set on MCF7 [2] amounted to 18. The selectivity ratio in data set [4] was 13.

For the compound `COc1cc(-c2cc(-c3ccc4c(c3)OCO4)cc(=O)[nH]2)cc(OC)c1OC`, the IC50 in the data set on MCF7 [1] is more than 100000 nM; with MCF-10A, more than 100000 nM; with MDA-MB-468, 50000 nM; in the data set with MCF7 [3] it was 200 nM. Besides, the “Ratio IC50” value in the data set with MCF7 [2] is more than 500. Also, the selectivity ratio in data set [4] was more than 2.

`CCCOc1ccc(-c2cc(-c3ccc(OC)c(OC)c3)[nH]c(=O)c2)cc1`: the IC50 in the data set with MCF7 [1] is 60000 nM; with MCF-10A, 70000 nM; with MDA-MB-468 it was 180 nM; in the data set on MCF7 [3] it was 20000 nM. Further, the “Ratio IC50” value in the data set on MCF7 [2] is 3. For the same compound, the selectivity ratio in data set [4] was 389.

On to `COc1ccc(-c2cc(-c3ccc(O)c(O)c3)cc(=O)[nH]2)c(OC)c1`, for which the Retention_time on Cytochrome P450 1A1 and on Cytochrome P450 1B1 was 10.48 min each time. Also, the IC50 is 1500 nM in the data set with MCF7 [1], 1500 nM in the data set with MCF-10A, 500 nM with MDA-MB-468 and 700 nM in the data set on MCF7 [3]. For the same compound, the “Ratio IC50” value with MCF7 [2] was 2.1. In addition, in data set [4], the selectivity ratio worked out at 3.

On to `COc1ccc(OC)c(-c2cc(-c3ccc4c(c3)OCO4)cc(=O)[nH]2)c1`, for which the IC50 in the data set with MCF7 [1] is 2000 nM; in the data set on MCF-10A, 5000 nM; with MDA-MB-468, 20 nM; in the data set with MCF7 [3], 20 nM. In addition, the “Ratio IC50” value in the data set with MCF7 [2] was 100. Besides, the selectivity ratio in data set [4] was 250.

`COc1ccc(-c2cc(-c3ccc(OC)c(OC)c3)cc(=O)[nH]2)c(OC)c1`: the IC50 in the data set on MCF7 [1] is 1000 nM; with MCF-10A, 50000 nM; in the data set with MDA-MB-468 it was 500 nM; in the data set with MCF7 [3] it was 400 nM. Besides, the “Ratio IC50” value in the data set on MCF7 [2] is reported as 2.5. Further, the selectivity ratio in data set [4] was 100.

Take `O=c1cc(-c2ccc3c(c2)OCO3)cc(-c2ccccc2)[nH]1`: the IC50 is 1600 nM with MCF7 [1], 2500 nM in the data set with MCF-10A, 800 nM in the data set on MDA-MB-468 and 800 nM with MCF7 [3]. The “Ratio IC50” value with MCF7 [2] came to 2. For the same compound, in data set [4], the selectivity ratio was found to be 3.1.

As for `COc1ccc(/C=C\c2cc(OC)c(OC)c(OC)c2)cc1O` [COMBRETASTATIN A4], in the data set on MCF7 [2], the “Ratio IC50” value worked out at 1. In addition, the IC50 was 1.6 nM with MCF-10A, 3 nM in the data set with MDA-MB-468 and 2 nM with MCF7 [3]. Further, the selectivity ratio in data set [4] was 0.53.

Turning to `COc1ccccc1-c1cc(-c2ccc3c(c2)OCO3)cc(=O)[nH]1`, the IC50 in the data set on MCF7 [1] was determined as 7000 nM; in the data set on MCF-10A it was 28000 nM; in the data set with MDA-MB-468, 700 nM; in the data set on MCF7 [3] it was 3500 nM. The “Ratio IC50” value in the data set on MCF7 [2] was determined as 2. The selectivity ratio in data set [4] came to 40.
